Where a SMILES comes first, the peptide text is derived from it. [ ]: non-standard residue; d: D form. The star is where a group is joined. Benzoyl(4-tBu) = CC(C)(C)c1ccc(C(=O)*)cc1; Lys(Et2) = CCN(CC)CCCC[C@H](N)C(=O)O
What was measured:
[1] = biological target: EED (Homo sapiens, UniProt O75530); details: cited from earlier work
[2] = test system: PRC2 complexes containing EED mutations (F97A, W364A, Y365A); assay: PRC2 methyltransferase assay with EED aromatic cage mutants; format: biochemical
In short: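 EZH2:EED:SUZ12 complexes carrying EED cage mutations made by site-directed mutagenesis, co-expressed in baculovirus-infected Sf9 cells, and FLAG-affinity purified like wild type. Reaction ran 1 h at 23 °C in 20 mM Tris-HCl pH 8, 5 mM DTT, 0.01% Triton X-100 with 1 µM 3H-SAM, 1 µM biotinylated H3(21–44), and 20 nM complex. Stopped by adding 7.5 M guanidine-HCl. Scintillation proximity read-out on streptavidin Flash-plates after 2 h. Normalised to no-compound (100%) and no-enzyme (0%) CPM.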

Sequence of EED (O75530 whole entry): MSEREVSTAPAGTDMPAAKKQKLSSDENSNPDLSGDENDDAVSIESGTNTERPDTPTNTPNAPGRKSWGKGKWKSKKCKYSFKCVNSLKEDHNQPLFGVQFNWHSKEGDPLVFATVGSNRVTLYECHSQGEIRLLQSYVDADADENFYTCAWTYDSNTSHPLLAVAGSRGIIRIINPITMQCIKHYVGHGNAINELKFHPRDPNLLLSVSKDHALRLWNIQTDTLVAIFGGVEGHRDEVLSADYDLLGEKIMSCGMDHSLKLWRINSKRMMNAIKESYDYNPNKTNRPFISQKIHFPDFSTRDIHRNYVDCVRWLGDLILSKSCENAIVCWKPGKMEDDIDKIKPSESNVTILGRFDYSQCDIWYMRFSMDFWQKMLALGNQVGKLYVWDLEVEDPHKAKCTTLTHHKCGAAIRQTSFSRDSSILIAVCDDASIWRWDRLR

Row | inhibition of basal catalytic activity of PRC2 with EED mutants [2] | SMILES | affinity for EED in solution-based assays [1]
1 | – | CCN(CC)CCCC[C@H](NC(=O)[C@H](CC(C)C)NC(=O)[C@H](C)NC(=O)[C@H](Cc1ccccc1)NC(=O)c1ccc(C(C)(C)C)cc1)C(=O)N[C@@H](CO)C(=O)OC [UNC3866] ({Benzoyl(4-tBu)}-FAL[Lys(Et2)]S-OMe) | lack of affinity
2 | completely abrogates the activity | CCCc1cc(C)[nH]c(=O)c1CNC(=O)c1cc(-c2ccc(N3CCN(C(C)C)CC3)nc2)cc2c1cnn2C(C)C [UNC1999] | –

From paper PMC5376495 (ACS combinatorial science, 2017)
